Source: ChEMBL document CHEMBL1149469, “Hit-to-Lead studies: the discovery of potent, orally bioavailable thiazolopyrimidine CXCR2 receptor antagonists” (Bioorg Med Chem Lett, 2006)

Columns and labels:
[1] = target: T1, C-X-C chemokine receptor type 2 (Homo sapiens) (UniProt P25025); assay: Inhibition of CXCR2 at 10 uM
T1 sequence (whole entry): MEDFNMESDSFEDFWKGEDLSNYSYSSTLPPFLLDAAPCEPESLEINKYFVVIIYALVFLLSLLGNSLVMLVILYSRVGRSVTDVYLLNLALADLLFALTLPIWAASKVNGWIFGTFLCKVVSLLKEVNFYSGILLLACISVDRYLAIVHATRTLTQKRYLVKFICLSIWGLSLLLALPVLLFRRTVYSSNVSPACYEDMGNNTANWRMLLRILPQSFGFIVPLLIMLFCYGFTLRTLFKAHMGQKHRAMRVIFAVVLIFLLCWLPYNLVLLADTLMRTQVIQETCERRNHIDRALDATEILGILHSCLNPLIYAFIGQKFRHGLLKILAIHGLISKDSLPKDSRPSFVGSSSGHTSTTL

[2] = target: T2, C-X-C chemokine receptor type 2 (Homo sapiens, UniProt P25025); assay: Displacement of [125I]IL8 from human recombinant CXCR2 expressed in HEK293 membranes by SPA
T2 sequence (P25025 whole entry): T1 sequence (whole entry)
How it was run: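 Human recombinant CXCR2 in HEK293 cell membranes, screened by scintillation proximity assay at the HTS stage. SPA actives were then validated in a conventional filter-wash [125I]IL8 binding assay on hrCXCR2.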

[3] = Clearance in human liver microsome; type: ADME; conditions: liver microsomes
[4] = Clearance in iv dosed rat; type: ADME, organism-based; conditions: in vivo
[5] = Volume of distribution in iv dosed rat; type: ADME, organism-based; conditions: in vivo, read-out: Vdss
[6] = Half life in iv dosed rat; type: ADME, organism-based; conditions: in vivo
[7] = target: T3, Interleukin-8 receptors, CXCR1/CXCR2 (Homo sapiens, UniProt P25025+P25024); assay: Inhibition of GROalpha-stimulated intracellular calcium mobilisation in human neutrophils by FLIPR; type: functional, cell-based
T3 sequence (P25025 whole entry): T1 sequence (whole entry)
T3 sequence (P25024 whole entry): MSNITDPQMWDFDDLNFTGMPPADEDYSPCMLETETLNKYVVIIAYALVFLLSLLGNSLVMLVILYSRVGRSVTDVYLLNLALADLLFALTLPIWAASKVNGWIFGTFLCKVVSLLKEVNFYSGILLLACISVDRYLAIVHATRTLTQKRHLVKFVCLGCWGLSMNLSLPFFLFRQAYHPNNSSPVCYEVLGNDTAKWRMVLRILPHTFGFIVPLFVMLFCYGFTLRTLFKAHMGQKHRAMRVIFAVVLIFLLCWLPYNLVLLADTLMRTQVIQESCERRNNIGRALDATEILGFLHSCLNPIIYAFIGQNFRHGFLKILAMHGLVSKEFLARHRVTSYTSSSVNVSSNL

[8] = Distribution coefficient of the compound, log D; type: physicochemical; conditions: octanol/water
[9] = Oral bioavailability in rat; type: ADME, organism-based; conditions: in vivo
[10] = Protein binding in plasma; type: ADME, cell-free; conditions: human, read-out: PPB (converted)

Row | SMILES | inhibition [1] [%] | IC50 [2] [nM] | further results
1 | Nc1nc2nc(SCc3cccc(Oc4ccccc4)c3)nc(Cl)c2s1 | < 50 |  | 
2 | Nc1nc2nc(SCc3ccccc3)[nH]c(=O)c2s1 |  | 1300 | microsomal CLint [3]: < 3 µL/min/mg
3 | COC(=O)CSc1nc(SCc2ccccc2)nc2nc(N)sc12 | < 50 |  | 
4 | Nc1nc2nc(SCc3ccccc3)nc(SCCO)c2s1 | < 50 |  | 
5 | Nc1nc2nc(SCc3ccccc3)nc(SCC(=O)O)c2s1 | < 50 |  | 
6 | CC[C@@H](CO)Nc1nc(SCc2cccc(Oc3ccccc3)c2)nc2nc(N)sc12 |  | 1400 | 
7 | Nc1nc2nc(SCc3cccc(F)c3F)[nH]c(=O)c2s1 |  | 270 | microsomal CLint [3]: 2 µL/min/mg; clearance [4]: 9.5 mL/min/kg; Vd [5]: 0.9 L/kg; half-life [6]: 3.5 h
8 | CC[C@H](CO)Nc1nc(SCc2cccc(F)c2F)nc2nc(N)sc12 |  | 9.5 | 
9 | CC(C)(CO)Nc1nc(SCc2cccc(Oc3ccccc3)c2)nc2nc(N)sc12 |  | 50 | 
10 | CCCCCSc1nc2ncsc2c(=O)[nH]1 |  | 10000 | 
11 | CC(C)(CO)Nc1nc(SCc2cccc(F)c2F)nc2nc(N)sc12 |  | 14 | IC50 [7]: 40 nM; microsomal CLint [3]: 31 µL/min/mg; logD [8]: 3.4; clearance [4]: 25 mL/min/kg; Vd [5]: 1.9 L/kg; half-life [6]: 1.2 h; bioavailability [9]: 15%; fraction unbound [10]: 0.016
12 | Nc1nc2nc(SCc3cccc(Oc4ccccc4)c3)[nH]c(=O)c2s1 |  | 480 | 
13 | CC[C@H](CO)Nc1nc(SCc2cccc(Oc3ccccc3)c2)nc2nc(N)sc12 |  | 350 | 

More lines, main results first:

Row | inhibition [1] [%] | IC50 [2] [nM] | SMILES | further results
14 | < 50 |  | CCCCCSc1nc(O)c2sc(NC(C)=O)nc2n1 | 
15 | < 50 |  | CCSc1nc(O)c2sc(N)nc2n1 | 
16 |  | 120 | CC[C@H](CO)Nc1nc(SCc2ccccc2)nc2nc(N)sc12 | microsomal CLint [3]: 6 µL/min/mg; clearance [4]: 40 mL/min/kg; Vd [5]: 2.2 L/kg; half-life [6]: 1 h
17 |  | 10000 | CCCCCSc1nc(O)c2sc(N)nc2n1 | IC50 [7]: 2000 nM; microsomal CLint [3]: 18 µL/min/mg; logD [8]: 2.9
18 |  | 3900 | CC[C@@H](CO)Nc1nc(SCc2ccccc2)nc2nc(N)sc12 | 
19 | < 50 |  | CCCCCSc1nc(NCCCO)c2sc(N)nc2n1 | 
20 | < 50 |  | Nc1nc2nc(SCc3ccccc3)nc(Cl)c2s1 | 
21 | < 50 |  | CCCCCSc1nc(Cl)c2sc(N)nc2n1 | 
22 |  | 10000 | Nc1nc2nc(SCc3ccccc3)nc(N)c2s1 | 
23 | < 50 |  | CCCCCSc1nc(O)c2sc(NC)nc2n1 | 
24 | < 50 |  | CCCCCSc1nc(O)c2sc(Br)nc2n1 | 
25 | < 50 |  | CCCCCSc1nc(NC2CCCC2)c2sc(N)nc2n1 | 
26 | < 50 |  | CSc1nc(O)c2sc(N)nc2n1 | 
27 |  | 7000 | CCCCCSc1nc(NCCO)c2sc(N)nc2n1 | 
28 | < 50 |  | Nc1nc2nc(SCc3cccc(F)c3F)nc(Cl)c2s1 | 
29 | < 50 |  | CCCCCSc1nc(N(CC)CC)c2sc(N)nc2n1 | 
